According to article PMC9482816 (Journal of medicinal chemistry, 2022):
“Also recorded” adds a separate entry of the source.

Tests used:
G9a [1] = molecular target: T1, G9a (Homo sapiens, UniProt Q96KQ7); assay: Mass spectrometry based analysis of G9a-inhibitor adduct formation; format: binding; details: for covalent modification of G9a (MS-based analysis, in words): after 1 h of incubation
T1 sequence (Q96KQ7 913-1193): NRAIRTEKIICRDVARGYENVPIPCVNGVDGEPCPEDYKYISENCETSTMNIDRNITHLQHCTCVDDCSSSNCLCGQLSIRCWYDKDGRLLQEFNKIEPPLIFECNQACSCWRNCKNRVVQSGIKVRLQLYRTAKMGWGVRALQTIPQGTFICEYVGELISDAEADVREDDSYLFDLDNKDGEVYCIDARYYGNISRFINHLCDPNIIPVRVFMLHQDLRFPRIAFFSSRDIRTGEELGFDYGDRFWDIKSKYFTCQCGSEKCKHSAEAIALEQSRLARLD
Method in brief: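 Purified human G9a catalytic domain (residues 913–1193), 5 μM in 50 mM Tris-HCl pH 7.5, 150 mM NaCl, incubated 1 h at room temperature with 50 μM test compound or DMSO. Intact protein analysed by electrospray LC/TOF mass spectrometry. Protein–inhibitor adduct quantified from the mass shift over unmodified G9a (34 314 Da).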

[2] = tested on: H3K9me2 level in MDA-MB-231 cells; assay: Western blot analysis for H3K9me2 in MDA-MB-231 cells; format: cell-based; details: 0.2, 1, or 5 μM for 24, 48, or 72 h
GLP [3] = molecular target: T2, GLP (Homo sapiens, UniProt Q9H9B1); assay: Isothermal titration calorimetry; format: binding; details: ITC
T2 sequence (Q9H9B1 982-1266): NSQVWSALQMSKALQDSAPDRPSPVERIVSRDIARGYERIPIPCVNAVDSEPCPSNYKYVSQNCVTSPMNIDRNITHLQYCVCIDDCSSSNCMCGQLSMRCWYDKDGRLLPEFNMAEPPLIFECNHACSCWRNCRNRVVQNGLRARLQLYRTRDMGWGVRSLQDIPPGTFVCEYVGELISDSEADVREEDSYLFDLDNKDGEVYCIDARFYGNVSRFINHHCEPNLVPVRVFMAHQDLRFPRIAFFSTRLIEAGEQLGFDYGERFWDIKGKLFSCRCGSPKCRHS

[4] = tested on: H3K9me2 level in K562 cells; assay: Western blot analysis for H3K9me2 in K562 cells; format: cell-based; details: treated for 48 h
G9a [5] = molecular target: T3, G9a (Homo sapiens, UniProt Q96KQ7); assay: Radioactivity-based scintillation proximity biochemical assay, G9a; details: preincubation 5, 15, 45 min
T3 sequence (Q96KQ7 1-1210): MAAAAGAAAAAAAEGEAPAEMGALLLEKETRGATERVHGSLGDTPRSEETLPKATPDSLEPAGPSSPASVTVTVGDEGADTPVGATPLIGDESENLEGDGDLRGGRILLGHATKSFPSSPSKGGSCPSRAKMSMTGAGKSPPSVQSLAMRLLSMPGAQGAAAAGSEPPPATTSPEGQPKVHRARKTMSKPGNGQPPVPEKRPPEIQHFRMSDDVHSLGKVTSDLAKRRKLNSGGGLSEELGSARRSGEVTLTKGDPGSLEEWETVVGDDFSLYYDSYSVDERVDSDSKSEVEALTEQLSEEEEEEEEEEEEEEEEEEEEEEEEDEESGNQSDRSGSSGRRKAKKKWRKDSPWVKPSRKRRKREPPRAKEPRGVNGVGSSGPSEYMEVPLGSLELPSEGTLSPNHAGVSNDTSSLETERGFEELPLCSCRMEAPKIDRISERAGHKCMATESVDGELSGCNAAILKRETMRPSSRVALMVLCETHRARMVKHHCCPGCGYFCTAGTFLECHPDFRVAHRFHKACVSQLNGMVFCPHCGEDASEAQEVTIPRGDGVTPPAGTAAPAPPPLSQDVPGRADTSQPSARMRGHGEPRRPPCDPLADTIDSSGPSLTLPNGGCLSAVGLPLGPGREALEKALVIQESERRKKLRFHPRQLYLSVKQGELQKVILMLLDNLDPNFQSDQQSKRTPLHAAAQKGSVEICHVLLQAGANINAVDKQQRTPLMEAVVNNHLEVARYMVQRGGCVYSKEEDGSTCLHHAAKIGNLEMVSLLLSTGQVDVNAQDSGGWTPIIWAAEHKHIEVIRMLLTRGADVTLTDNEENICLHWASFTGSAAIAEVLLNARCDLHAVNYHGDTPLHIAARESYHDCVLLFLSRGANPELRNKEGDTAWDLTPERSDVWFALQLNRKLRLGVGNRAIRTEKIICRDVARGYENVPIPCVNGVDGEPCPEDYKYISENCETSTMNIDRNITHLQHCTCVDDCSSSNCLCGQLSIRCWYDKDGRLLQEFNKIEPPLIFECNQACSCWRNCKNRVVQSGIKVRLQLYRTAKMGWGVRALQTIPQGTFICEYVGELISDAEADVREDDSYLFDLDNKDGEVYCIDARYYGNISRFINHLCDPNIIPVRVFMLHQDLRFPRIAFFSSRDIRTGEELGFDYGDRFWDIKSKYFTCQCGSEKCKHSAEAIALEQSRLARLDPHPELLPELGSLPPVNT
Method in brief: (§1)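 Tritiated methyl transfer from SAM to H3 peptide, read by scintillation proximity. Enzymes are recombinant human catalytic domains: G9a (913–1193) and GLP (982–1266), each at 5 nM. Substrate is H3 peptide at 0.05 μM and SAM cofactor at 1 μM. Test compound is preincubated with enzyme for 5, 15 or 45 min. Run by a contract lab in four replicates.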

GLP [6] = molecular target: T4, GLP (Homo sapiens, UniProt Q9H9B1); assay: Radioactivity-based scintillation proximity biochemical assay, GLP; details: preincubation 5, 15, 45 min
T4 sequence (Q9H9B1 1-1298): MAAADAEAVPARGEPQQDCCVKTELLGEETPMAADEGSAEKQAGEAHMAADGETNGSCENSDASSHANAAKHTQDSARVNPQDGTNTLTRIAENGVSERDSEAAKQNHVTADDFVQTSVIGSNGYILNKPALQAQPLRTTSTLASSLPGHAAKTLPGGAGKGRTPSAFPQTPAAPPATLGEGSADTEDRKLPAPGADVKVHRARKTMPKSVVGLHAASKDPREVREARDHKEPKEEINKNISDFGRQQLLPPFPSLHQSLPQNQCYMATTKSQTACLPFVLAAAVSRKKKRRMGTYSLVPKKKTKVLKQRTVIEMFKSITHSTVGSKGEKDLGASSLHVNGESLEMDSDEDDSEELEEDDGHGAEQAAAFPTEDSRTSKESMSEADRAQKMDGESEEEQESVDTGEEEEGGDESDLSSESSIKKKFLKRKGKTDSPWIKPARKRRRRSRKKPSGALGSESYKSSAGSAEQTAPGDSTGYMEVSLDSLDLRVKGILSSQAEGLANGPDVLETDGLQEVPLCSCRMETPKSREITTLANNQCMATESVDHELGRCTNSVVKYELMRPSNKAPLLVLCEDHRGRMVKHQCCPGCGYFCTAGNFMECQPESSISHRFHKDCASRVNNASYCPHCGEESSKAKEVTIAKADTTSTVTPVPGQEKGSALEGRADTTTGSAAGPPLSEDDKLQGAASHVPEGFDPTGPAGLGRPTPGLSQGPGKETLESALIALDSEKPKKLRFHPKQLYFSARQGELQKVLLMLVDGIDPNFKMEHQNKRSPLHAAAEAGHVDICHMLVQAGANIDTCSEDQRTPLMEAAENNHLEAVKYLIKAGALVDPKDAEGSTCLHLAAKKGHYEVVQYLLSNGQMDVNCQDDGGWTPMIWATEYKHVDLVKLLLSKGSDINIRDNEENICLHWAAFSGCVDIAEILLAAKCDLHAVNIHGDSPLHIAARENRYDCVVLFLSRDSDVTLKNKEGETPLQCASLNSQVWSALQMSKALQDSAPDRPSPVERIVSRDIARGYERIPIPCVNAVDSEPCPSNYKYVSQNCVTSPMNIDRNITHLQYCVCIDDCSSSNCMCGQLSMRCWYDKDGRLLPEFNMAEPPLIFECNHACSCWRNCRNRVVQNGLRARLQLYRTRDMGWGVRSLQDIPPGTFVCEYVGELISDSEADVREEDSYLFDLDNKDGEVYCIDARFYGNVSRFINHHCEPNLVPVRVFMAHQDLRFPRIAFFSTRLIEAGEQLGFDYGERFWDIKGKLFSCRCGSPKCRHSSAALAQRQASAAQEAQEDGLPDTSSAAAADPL
Method in brief: as §1

[7] = tested on: 21 other methyltransferases (PKMTs and PRMTs); assay: Selectivity assays against other methyltransferases; format: biochemical; details: compound at 1 μM; any of the 21 enzymes
Method in brief: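 Radioactivity-based scintillation proximity format that follows transfer of the 3H-labelled methyl group from SAM to substrate. Test compound at 1 μM, run in duplicate against each methyltransferase. Inhibition expressed as percentage of control enzyme activity.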

MDA-MB-231 cells = assay: Cytotoxicity assay; format: cell-based; details: 3 days, CCK-8 (Figure S2)
Method in brief: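 MDA-MB-231 cells are seeded at 1 × 10^4 cells per well and exposed to test compound at various concentrations for 3 days. Viability is read with CCK-8 following the kit protocol. Values are plotted from triplicate experiments.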

| SMILES | covalent modification of G9a (MS-based analysis, in words) (G9a [1]) | reduction of H3K9me2 level in MDA-MB-231 cells [2] | fold improved binding affinity to GLP compared to UNC0642 (GLP [3]) [fold] | reduction of H3K9me2 level in K562 cells [4] | inhibition of G9a compared to GLP (G9a [5]) | inhibitory activity against G9a with preincubation time (G9a [5]) | rate of G9a adduct formation compared to GLP adduct (G9a [1]; mass spectrometry, 0-120 min, 5 μM G9a or GLP, 50 μM compound) | inhibitory activity against GLP with preincubation time (GLP [6]) | inhibition effect against 21 PKMTs and PRMTs [7] [%] | inhibition of cell growth in MDA-MB-231 cells (MDA-MB-231 cells) |
| --- | --- | --- | --- | --- | --- | --- | --- | --- | --- | --- |
| CCC(=O)Nc1cc(NC2CCN(C(C)C)CC2)c2cc(OC)c(OCCCN3CCCC3)cc2n1 [Compound 9, N-(4-((1-Isopropylpiperidin-4-yl)amino)-6-methoxy-7-(3-(pyrrolidin-1-yl)propoxy)quinolin-2-yl)propionamide] | did not covalently modify G9a | displayed some cellular potency as a reversible inhibitor but was not as potent as compound 8 |  |  |  |  |  |  |  |  |
| C=CC(=O)Nc1cc(NC2CCN(C(C)C)CC2)c2cc(OC)c(OCCCN3CCCC3)cc2n1 [Compound 8, N-(4-((1-Isopropylpiperidin-4-yl)amino)-6-methoxy-7-(3-(pyrrolidin-1-yl)propoxy)quinolin-2-yl)acrylamide] |  | effectively reduced the H3K9me2 mark in a concentration- and time-dependent manner; also recorded: improved potency compared to UNC0642 and compound 9 | 1.3 | reduced the H3K9me2 level in K562 cells; also recorded: much better potency compared to compound 1 and slightly better potency compared to UNC0642 | more effectively inhibited G9a than GLP at all three time points | improved inhibitory activity against G9a and GLP with increased preincubation time | faster than that of the GLP–compound 8 adduct | improved inhibitory activity against G9a and GLP with increased preincubation time | ≤ 50 | more effective than compound 1 and UNC0642 in suppressing the growth of MDA-MB-231 cells |
| C=CC(=O)Nc1nc(NC2CCN(C(C)C)CC2)c2cc(OC)c(OCCCN3CCCC3)cc2n1 [Compound 1, N-(4-((1-Isopropylpiperidin-4-yl)amino)-6-methoxy-7-(3-(pyrrolidin-1-yl)propoxy)-quinazolin-2-yl)acrylamide] |  | slightly lower potency than UNC0642 and compound 9 |  | reduced the H3K9me2 level in K562 cells |  |  |  |  |  |  |
| C=CC(=O)N(C)c1nc(NC2CCN(C(C)C)CC2)c2cc(OC)c(OCCCN3CCCC3)cc2n1 [Compound 6, N-(4-((1-Isopropylpiperidin-4-yl)amino)-6-methoxy-7-(3-(pyrrolidin-1-yl)propoxy)-quinazolin-2-yl)-N-methylacrylamide] | completely lost its ability to covalently modify G9a |  |  |  |  |  |  |  |  |  |
